Test results from ChEMBL document CHEMBL6182834, “Dual EGFR and telomerase inhibitory potential of new triazole tethered Schiff bases endowed with apoptosis: design, synthesis, and biological assessments” (RSC Med Chem, 2025).

Legend:
[1] = Cytotoxicity against HSF cells assessed as growth inhibition at 100 ug/mL incubated for 48 hrs by SRB assay relative to control; assay type: toxicity, cell-based; conditions: human, at 100 µg/mL, read-out: GI
How it was run: (§1)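 SRB assay: cells seeded at 3×10^3/well, allowed 24 h to attach, then exposed to 100 µg/mL for 48 h, three wells per concentration, DMSO 1% v/v vehicle control. Cells fixed with 20% trichloroacetic acid and stained with 0.4% SRB, then OD read at 570 nm. Survival fraction taken as treated OD/control OD.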

A-375 [2] = assay: Antiproliferative activity against human A-375 cells assessed as growth inhibition at 100 ug/mL incubated for 48 hrs by SRB assay relative to control; assay type: functional; conditions: read-out: GI; how it was run: as §1
Huh-7 = assay: Antiproliferative activity against human Huh-7 cells assessed as growth inhibition at 100 ug/mL incubated for 48 hrs by SRB assay relative to control; assay type: functional; conditions: read-out: GI; how it was run: as §1
MDA-MB-468 = assay: Antiproliferative activity against human MDA-MB-468 cells assessed as growth inhibition at 100 ug/mL incubated for 48 hrs by SRB assay relative to control; assay type: functional; conditions: read-out: GI; how it was run: as §1
Caco-2 = assay: Antiproliferative activity against human Caco-2 cells assessed as growth inhibition at 100 ug/mL incubated for 48 hrs by SRB assay relative to control; assay type: functional; conditions: read-out: GI; how it was run: as §1
FaDu = assay: Antiproliferative activity against human FaDu cells assessed as growth inhibition at 100 ug/mL incubated for 48 hrs by SRB assay relative to control; assay type: functional; conditions: read-out: GI; how it was run: as §1
MG-63 = assay: Antiproliferative activity against human MG-63 cells assessed as growth inhibition at 100 ug/mL incubated for 48 hrs by SRB assay relative to control; assay type: functional; conditions: read-out: GI; how it was run: as §1
HeLa = assay: Antiproliferative activity against human HeLa cells assessed as growth inhibition at 100 ug/mL incubated for 48 hrs by SRB assay relative to control; assay type: functional; conditions: read-out: GI; how it was run: as §1
MCF7 = assay: Antiproliferative activity against human MCF7 cells assessed as growth inhibition at 100 ug/mL incubated for 48 hrs by SRB assay relative to control; assay type: functional; conditions: read-out: GI; how it was run: as §1
HCT-116 [3] = assay: Antiproliferative activity against human HCT-116 cells assessed as growth inhibition at 100 ug/mL incubated for 48 hrs by SRB assay relative to control; assay type: functional; conditions: read-out: GI; how it was run: as §1
HepG2 [4] = assay: Antiproliferative activity against human HepG2 cells assessed as growth inhibition at 100 ug/mL incubated for 48 hrs by SRB assay relative to control; assay type: functional; conditions: read-out: GI; how it was run: as §1
[5] = Antiproliferative activity against human HNO 97 cell line assessed as growth inhibition at 100 ug/mL incubated for 48 hrs by SRB assay relative to control; assay type: functional; conditions: read-out: GI; how it was run: as §1
[6] = Cytotoxicity against human oral epithelial cells (OEC) assessed as growth inhibition at 100 ug/mL incubated for 48 hrs by SRB assay relative to control; assay type: toxicity, cell-based, Oral epithelial cell; conditions: at 100 µg/mL, read-out: GI; how it was run: as §1
[7] = Cytotoxicity against human HNO 97 cell line assessed as inhibition of cell growth incubated for 48 hrs by SRB assay; assay type: functional, cell-based; conditions: HNO 97, 48 h
How it was run: (§2)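 Cells plated at 3×10^3/well and left 24 h to attach. Treated at 12.5, 25, 50 and 62.5 µg/mL for 48 h, three wells per concentration, with DMSO (1% v/v) vehicle control. Fixed with 20% TCA, stained with 0.4% SRB, OD read at 570 nm. Survival fraction = treated OD/control OD. IC50 from sigmoidal dose-response curve fitting.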

HCT-116 [8] = assay: Cytotoxicity against human HCT-116 cells assessed as inhibition of cell growth incubated for 48 hrs by SRB assay; assay type: functional, cell-based; conditions: HCT-116, 48 h; how it was run: as §2
A-375 [9] = assay: Cytotoxicity against human A-375 cells assessed as inhibition of cell growth incubated for 48 hrs by SRB assay; assay type: functional, cell-based; conditions: A-375, 48 h; how it was run: as §2
HepG2 [10] = assay: Cytotoxicity against human HepG2 cells assessed as inhibition of cell growth incubated for 48 hrs by SRB assay; assay type: functional, cell-based; conditions: HepG2, 48 h; how it was run: as §2
A-375 [11] = assay: Induction of apoptosis in human A-375 cells assessed as upregulation of caspase 3 expression by measuring fold change at 5.04 microg/ml incubated for 1 hrs by ELISA; assay type: functional; conditions: dose 5.04 µg/ml
How it was run: (§3)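 Sandwich ELISA with plate precoated with capture antibody for each of caspase-3, -8, -9, CDK2, CDK4 and CDK6. Samples and a 7-point standard incubated 1 h at 37 °C, then biotinylated antibody 1 h, avidin-HRP 30 min and TMB 10-20 min. Reaction stopped with sulphuric acid and read at 450 nm. Duplicate readings, zero standard subtracted, amounts taken from the standard curve.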

A-375 [12] = assay: Induction of apoptosis in human A-375 cells assessed as upregulation of caspase 8 expression by measuring fold change at 5.04 microg/ml incubated for 1 hrs by ELISA; assay type: functional; conditions: dose 5.04 µg/ml; how it was run: as §3
A-375 [13] = assay: Induction of apoptosis in human A-375 cells assessed as upregulation of caspase 9 expression by measuring fold change at 5.04 microg/ml incubated for 1 hrs by ELISA; assay type: functional; conditions: dose 5.04 µg/ml; how it was run: as §3
A-375 [14] = assay: Induction of apoptosis in human A-375 cells assessed as downregulation of CDK2 expression by measuring fold change at 5.04 microg/ml incubated for 1 hrs by ELISA; assay type: functional; conditions: dose 5.04 µg/ml; how it was run: as §3
A-375 [15] = assay: Induction of apoptosis in human A-375 cells assessed as downregulation of CDK4 expression by measuring fold change at 5.04 microg/ml incubated for 1 hrs by ELISA; assay type: functional; conditions: dose 5.04 µg/ml; how it was run: as §3
A-375 [16] = assay: Induction of apoptosis in human A-375 cells assessed as downregulation of CDK6 expression by measuring fold change at 5.04 microg/ml incubated for 1 hrs by ELISA; assay type: functional; conditions: dose 5.04 µg/ml; how it was run: as §3
[17] = molecular target: Epidermal growth factor receptor (Homo sapiens) (UniProt P00533); assay: Inhibition of EGFR in human A-375 cells assessed as protein concentration incubated for 1 hrs by ELISA (reference value: 8.91 ng/ml); assay type: cell-based
How it was run: (§4)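 Human EGFR or telomerase measured by sandwich ELISA. Samples and standards incubated 90 min at 37 °C, then biotinylated detection antibody 1 h, avidin-HRP 30 min and substrate about 15 min, all at 37 °C. Reaction stopped and OD read at 450 nm. Concentration taken from the standard curve.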

[18] = molecular target: Telomerase reverse transcriptase (Homo sapiens) (UniProt O14746); assay: Inhibition of telomerase in human A-375 cells assessed as protein concentration incubated for 1 hrs by ELISA (reference value: 3.56 ng/ml); assay type: cell-based; how it was run: as §4
[19] = molecular target: Epidermal growth factor receptor (Homo sapiens) (UniProt P00533); assay: Inhibition of EGFR in human A-375 cells assessed as downregulation of EGFR concentration by measuring fold change incubated for 1 hrs by ELISA; assay type: cell-based; how it was run: as §4
[20] = molecular target: Telomerase reverse transcriptase (Homo sapiens) (UniProt O14746); assay: Inhibition of telomerase in human A-375 cells assessed as downregulation of telomerase concentration by measuring fold change incubated for 1 hrs by ELISA; assay type: cell-based; how it was run: as §4
A-375 [21] = assay: Cell cycle arrest in human A-375 cells assessed as increase in accumulation of cells at G0/G1 phase at 3.1 microM incubated for 48 hrs by PI staining based flow cytometry analysis (reference value: 17.29 %)

Chain of Telomerase reverse transcriptase (Homo sapiens) (O14746 whole entry): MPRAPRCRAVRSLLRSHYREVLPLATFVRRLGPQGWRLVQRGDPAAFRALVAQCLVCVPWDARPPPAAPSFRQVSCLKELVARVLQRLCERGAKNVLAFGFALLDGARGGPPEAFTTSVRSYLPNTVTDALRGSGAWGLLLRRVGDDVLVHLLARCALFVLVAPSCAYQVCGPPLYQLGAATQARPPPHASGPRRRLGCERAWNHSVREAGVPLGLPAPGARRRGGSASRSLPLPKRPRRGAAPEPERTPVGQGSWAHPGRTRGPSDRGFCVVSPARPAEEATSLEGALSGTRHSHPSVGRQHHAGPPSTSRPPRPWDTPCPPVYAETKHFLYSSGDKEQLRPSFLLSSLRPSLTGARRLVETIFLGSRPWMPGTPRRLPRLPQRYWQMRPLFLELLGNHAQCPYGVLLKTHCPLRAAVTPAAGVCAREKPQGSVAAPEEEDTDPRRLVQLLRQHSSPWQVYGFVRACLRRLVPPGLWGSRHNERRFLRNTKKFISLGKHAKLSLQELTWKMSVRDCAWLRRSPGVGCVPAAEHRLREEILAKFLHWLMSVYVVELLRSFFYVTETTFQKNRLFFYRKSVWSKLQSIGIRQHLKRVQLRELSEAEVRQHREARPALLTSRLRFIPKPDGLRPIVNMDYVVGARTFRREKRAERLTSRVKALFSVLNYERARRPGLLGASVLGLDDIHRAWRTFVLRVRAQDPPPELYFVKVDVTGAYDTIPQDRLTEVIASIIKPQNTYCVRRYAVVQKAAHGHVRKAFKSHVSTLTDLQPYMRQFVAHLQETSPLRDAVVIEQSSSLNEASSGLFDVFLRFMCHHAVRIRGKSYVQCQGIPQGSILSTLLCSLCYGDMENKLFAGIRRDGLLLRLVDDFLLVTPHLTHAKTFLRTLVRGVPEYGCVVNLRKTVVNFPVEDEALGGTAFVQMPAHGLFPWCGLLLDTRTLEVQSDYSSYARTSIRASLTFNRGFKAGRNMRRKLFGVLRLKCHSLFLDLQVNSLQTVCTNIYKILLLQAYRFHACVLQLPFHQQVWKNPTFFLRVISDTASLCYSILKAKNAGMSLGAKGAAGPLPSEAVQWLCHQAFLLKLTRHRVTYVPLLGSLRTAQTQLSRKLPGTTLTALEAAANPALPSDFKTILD
Chain of Epidermal growth factor receptor (Homo sapiens) (P00533 whole entry): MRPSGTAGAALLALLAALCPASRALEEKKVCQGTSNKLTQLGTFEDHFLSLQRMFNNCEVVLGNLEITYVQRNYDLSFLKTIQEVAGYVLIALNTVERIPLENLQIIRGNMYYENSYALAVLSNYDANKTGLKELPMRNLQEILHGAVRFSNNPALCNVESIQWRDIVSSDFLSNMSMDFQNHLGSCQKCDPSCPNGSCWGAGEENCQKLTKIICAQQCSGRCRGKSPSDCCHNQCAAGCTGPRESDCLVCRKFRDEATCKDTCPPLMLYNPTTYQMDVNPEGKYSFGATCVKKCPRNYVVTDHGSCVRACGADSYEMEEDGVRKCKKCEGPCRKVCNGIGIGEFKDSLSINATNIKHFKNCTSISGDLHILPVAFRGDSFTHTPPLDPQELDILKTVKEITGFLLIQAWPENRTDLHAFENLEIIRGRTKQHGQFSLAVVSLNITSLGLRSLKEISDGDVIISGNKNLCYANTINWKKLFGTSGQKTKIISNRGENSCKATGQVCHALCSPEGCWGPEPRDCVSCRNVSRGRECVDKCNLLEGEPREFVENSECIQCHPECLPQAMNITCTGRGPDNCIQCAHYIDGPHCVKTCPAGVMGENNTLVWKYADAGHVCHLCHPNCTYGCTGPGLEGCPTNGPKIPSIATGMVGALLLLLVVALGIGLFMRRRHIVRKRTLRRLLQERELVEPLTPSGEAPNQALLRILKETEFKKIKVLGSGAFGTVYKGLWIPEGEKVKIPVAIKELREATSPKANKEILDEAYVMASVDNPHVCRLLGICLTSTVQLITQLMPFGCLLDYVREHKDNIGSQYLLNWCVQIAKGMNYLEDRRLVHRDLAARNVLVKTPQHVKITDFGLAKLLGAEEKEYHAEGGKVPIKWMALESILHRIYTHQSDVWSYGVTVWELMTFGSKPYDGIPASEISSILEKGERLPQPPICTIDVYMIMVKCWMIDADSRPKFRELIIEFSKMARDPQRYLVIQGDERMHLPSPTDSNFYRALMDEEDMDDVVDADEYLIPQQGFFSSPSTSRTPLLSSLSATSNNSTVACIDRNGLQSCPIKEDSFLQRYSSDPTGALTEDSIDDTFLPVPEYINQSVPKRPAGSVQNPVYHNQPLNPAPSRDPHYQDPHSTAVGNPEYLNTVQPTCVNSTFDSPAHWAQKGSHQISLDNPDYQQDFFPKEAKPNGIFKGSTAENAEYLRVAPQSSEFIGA

## COc1cccc(/C=N/NC(=O)c2nnn(-c3ccc(Cl)cc3)c2C)c1OC
[1]
  inhibition at 48 h, 100 ug/mL: 25%
A-375 [2]
  inhibition of growth at 100 µg/mL: 85%
Huh-7
  inhibition of growth at 100 µg/mL: 62%
MDA-MB-468
  inhibition of growth at 100 µg/mL: 69%
Caco-2
  inhibition of growth at 100 µg/mL: 55%
FaDu
  inhibition of growth at 100 µg/mL: 76%
MG-63
  inhibition of growth at 100 µg/mL: 65%
HeLa
  inhibition of growth at 100 µg/mL: 63%
MCF7
  inhibition of growth at 100 µg/mL: 70%
HCT-116 [3]
  inhibition of growth at 100 µg/mL: 82%
HepG2 [4]
  inhibition of growth at 100 µg/mL: 80%
[5]
  inhibition of growth at 100 µg/mL: 72%
[6]
  inhibition at 48 h, 100 ug/mL: 37%
[7]
  IC50: 13.3 µM
HCT-116 [8]
  IC50: 13.3 µM
A-375 [9]
  IC50: 12.6 µM
HepG2 [10]
  IC50: 31.2 µM
A-375 [11]
  fold change (FC): 1.35
A-375 [12]
  fold change (FC): 1.55
A-375 [13]
  fold change (FC): 1.51
A-375 [14]
  fold change (FC): 2.91
A-375 [15]
  fold change (FC): 2.01
A-375 [16]
  fold change (FC): 9.15
[17]
  Activity: 3.45 ng/mL
[18]
  Activity: 1.31 ng/mL
[19]
  fold change (FC): 2.58
[20]
  fold change (FC): 2.72
A-375 [21]
  Activity: 78.39%
